{"source": "paper PMC3701953", "about": "(Bioorganic & medicinal chemistry letters, 2013)", "key": {"HIV-1 NL4-3 [1]": {"tested_on": "HIV-1 NL4-3", "assay": "In vitro anti-HIV-1 NL4-3 antiviral assay in MAGI cells", "format": "cell-based", "conditions": "HIV-1 NL4-3, MAGI cells, mean of three determinations; for EC50: read-out: EC50 (SD), concentration for 50% inhibition of virus replication; for EC90: read-out: EC90 (SD), concentration for 90% reduction of virus replication", "method_in_brief": "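MAGI cells carrying an LTR–β-galactosidase reporter were infected with HIV-1 in the presence of test compound. Infection and Tat expression drive the reporter through the HIV-1 LTR. Cells were lysed 6 days after infection, and β-galactosidase activity was read by chemiluminescence. Values are the mean of three determinations.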"}, "MAGI cells": {"tested_on": "MAGI cells", "assay": "Compound toxicity in MAGI cells by MTS dye reduction", "format": "cell-based"}, "CYP 3A4": {"molecular_target": "CYP 3A4 (Homo sapiens, UniProt P08684)", "sequence (P08684 whole entry)": "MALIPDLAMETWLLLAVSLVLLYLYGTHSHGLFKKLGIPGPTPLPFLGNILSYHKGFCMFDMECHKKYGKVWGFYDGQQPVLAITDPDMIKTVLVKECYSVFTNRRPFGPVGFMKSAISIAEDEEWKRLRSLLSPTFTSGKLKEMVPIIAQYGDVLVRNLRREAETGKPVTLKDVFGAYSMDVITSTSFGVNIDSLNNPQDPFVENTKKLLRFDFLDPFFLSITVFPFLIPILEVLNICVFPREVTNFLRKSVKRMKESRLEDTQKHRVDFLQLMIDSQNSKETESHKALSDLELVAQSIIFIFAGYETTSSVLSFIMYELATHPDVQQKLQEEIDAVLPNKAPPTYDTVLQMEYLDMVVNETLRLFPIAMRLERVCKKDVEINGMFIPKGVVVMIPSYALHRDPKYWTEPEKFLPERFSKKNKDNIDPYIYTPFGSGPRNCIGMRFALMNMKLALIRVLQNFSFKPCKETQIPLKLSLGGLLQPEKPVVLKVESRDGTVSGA", "assay": "CYP 3A4 substrate activity in pooled human liver microsomes", "format": "in vitro ADME", "conditions": "relative to control (100%)"}, "[2]": {"assay": "Stability in pooled, mixed-gender human liver microsomes", "format": "in vitro ADME", "method_in_brief": "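Test compound incubated with 0.5 mg/mL microsomal protein in 100 mM potassium phosphate (pH 7.4), with 5 mM MgCl₂, 5 mM G-6-P, 0.5 U/mL G-6-P-DH and 2 mM NADPH. Mixtures were preincubated 3 min at 37 °C, started with NADPH and run 60 min. Aliquots taken at 0, 15, 30, 45 and 60 min were quenched in ice-cold acetonitrile and centrifuged. Supernatant analysed by reversed-phase HPLC-UV at 360 nm. Mean of three determinations, S.D.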"}, "CYP 2D6": {"molecular_target": "CYP 2D6 (Homo sapiens, UniProt P10635)", "sequence (P10635 whole entry)": "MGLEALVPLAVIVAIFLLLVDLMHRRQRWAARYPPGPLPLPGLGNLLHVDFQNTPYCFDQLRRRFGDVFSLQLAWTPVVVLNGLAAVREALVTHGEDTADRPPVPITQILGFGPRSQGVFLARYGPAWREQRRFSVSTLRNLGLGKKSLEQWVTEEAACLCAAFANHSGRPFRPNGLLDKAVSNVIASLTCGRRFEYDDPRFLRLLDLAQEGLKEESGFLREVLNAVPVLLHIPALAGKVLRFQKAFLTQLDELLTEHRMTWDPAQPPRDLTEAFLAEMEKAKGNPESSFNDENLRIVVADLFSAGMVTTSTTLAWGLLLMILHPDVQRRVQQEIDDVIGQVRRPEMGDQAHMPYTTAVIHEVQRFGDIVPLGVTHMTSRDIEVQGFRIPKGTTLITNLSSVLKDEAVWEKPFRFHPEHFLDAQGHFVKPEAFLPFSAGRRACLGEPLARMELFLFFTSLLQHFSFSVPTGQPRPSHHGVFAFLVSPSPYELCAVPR", "assay": "CYP 2D6 substrate activity in pooled human liver microsomes", "format": "in vitro ADME", "conditions": "for Substrate Activity % ±S.D.: dextromethorphan 200 µM, relative to control (100%)", "method_in_brief": "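Pooled human liver microsomes incubated with the probe substrate and a range of test compound concentrations in 100 mM potassium phosphate (pH 7.4) with 5 mM MgCl₂. Mixtures were preincubated 3 min at 37 °C, then started with NADPH (final 2 mM). Substrate and metabolite were quantified by reversed-phase HPLC-UV: CYP3A4, testosterone/6β-hydroxytestosterone at 254 nm; CYP2D6, dextromethorphan/dextrorphan at 278 nm. Mean of three determinations, S.D.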"}, "HIV-1 NL4-3 [3]": {"tested_on": "HIV-1 NL4-3", "conditions": "read-out: anti-HIV-1 activity in cell culture EC50; MAGI cells; cited from earlier work"}}, "note": "Where “and” joins values, the source holds several entries; their conditions need not be identical. Identical values can stand only once. Like-named read-outs stand apart in the source and are kept apart here.", "data": [{"compound": "(1R,2R)-4-(5-(2,4-difluorobenzyl)-1-(2-fluorobenzyl)-2-oxo-1,2-dihydropyridin-3-yl)-4-hydroxy-N-(2-hydroxycyclopentyl)but-3-enamide [compound 4]", "values": [{"measurement": "EC50", "setting": "HIV-1 NL4-3 [1]", "value": 42.2, "unit": "nM"}, {"measurement": "EC90", "setting": "HIV-1 NL4-3 [1]", "value": 871, "unit": "nM"}, {"measurement": "CC50", "setting": "MAGI cells", "value": 137000, "unit": "nM"}]}, {"compound": "(1S,2S)-4-(5-(2,4-difluorobenzyl)-1-(2-fluorobenzyl)-2-oxo-1,2-dihydropyridin-3-yl)-4-hydroxy-N-(2-hydroxycyclopentyl)but-3-enamide [compound 3]", "values": [{"measurement": "EC50", "setting": "HIV-1 NL4-3 [1]", "value": "25 nM and 25.1 nM"}, {"measurement": "EC90", "setting": "HIV-1 NL4-3 [1]", "value": 415, "unit": "nM"}, {"measurement": "Substrate Activity % ±S.D.", "setting": "CYP 3A4; testosterone 100 µM, compound 3 at 12.5 µM", "value": "109 ±13", "unit": "%"}, {"measurement": "Substrate Activity % ±S.D.", "setting": "CYP 3A4; testosterone 100 µM, compound 3 at 25 µM", "value": "97 ±18", "unit": "%"}, {"measurement": "Substrate Activity % ±S.D.", "setting": "CYP 3A4; testosterone 100 µM, compound 3 at 50 µM", "value": "112 ±15", "unit": "%"}, {"measurement": "Substrate Activity % ±S.D.", "setting": "CYP 3A4; triazolam 200 µM, compound 3 at 12.5 µM", "value": "124 ±23", "unit": "%"}, {"measurement": "Substrate Activity % ±S.D.", "setting": "CYP 3A4; triazolam 200 µM, compound 3 at 25 µM", "value": "98 ±7", "unit": "%"}, {"measurement": "Substrate Activity % ±S.D.", "setting": "CYP 3A4; triazolam 200 µM, compound 3 at 50 µM", "value": "100 ±8", "unit": "%"}, {"measurement": "stability in pooled human liver microsomes (result in words)", "setting": "[2]", "value": "relatively stable"}, {"measurement": "Substrate Activity % ±S.D.", "setting": "CYP 2D6; compound 3 at 12.5 µM", "value": "86 ±7", "unit": "%"}, {"measurement": "Substrate Activity % ±S.D.", "setting": "CYP 2D6; compound 3 at 25 µM", "value": "87 ±17", "unit": "%"}, {"measurement": "Substrate Activity % ±S.D.", "setting": "CYP 2D6; compound 3 at 50 µM", "value": "87 ±13", "unit": "%"}, {"measurement": "inhibition or activation of CYP 2D6 (result in words)", "setting": "CYP 2D6; pooled human liver microsomes, dextromethorphan as substrate", "value": "neither a significant inhibitor nor an activator"}, {"measurement": "CC50", "setting": "MAGI cells; read-out: CC50, concentration to reduce cell viability by 50%, MAGI cells, MTS dye reduction", "value": 40400, "unit": "nM"}]}, {"compound": "O=C(O)C(=O)C=C(O)c1cc(Cc2ccc(F)cc2F)cn(Cc2ccccc2F)c1=O", "note": "[compound 1, 4-(5-(2,4-difluorobenzyl)-1-(2-fluorobenzyl)-2-oxo-1,2-dihydropyridin-3-yl)-4-hydroxy-2-oxobut-3-enoic acid]", "values": [{"measurement": "EC50", "setting": "HIV-1 NL4-3 [3]", "value": 500, "unit": "nM"}]}]}
